# Experimental data from ChEMBL document CHEMBL1221211, “Synthesis enables identification of the cellular target of leucascandrolide A and neopeltolide” (Nat Chem Biol, 2008).
# pIC50: −log10 of the molar value. Calls of active or inactive are those of the source. No cut-off for these calls is given here.
# Tests used:
# Saccharomyces cerevisiae [1] = test: Antifungal activity against Saccharomyces cerevisiae W303-1A in glucose agar media at 1 ug […] by disk diffusion method; assay type: functional; details: read-out: DIZ
# In short: (§1)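 W303-1A grown to saturation in YPD at RT, diluted 10-fold, spread onto YPD (2% glucose) or YPGly (3% v/v glycerol) agar; compound in 20 μl water applied to paper discs placed on agar; plates incubated 2–3 days at 30°C; growth-inhibition zone diameter read.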
# Saccharomyces cerevisiae [2] = test: Effect on cytochrome c oxidase activity of respiratory chain in Saccharomyces cerevisiae W303-1A mitochondria at […]
# Saccharomyces cerevisiae [3] = test: Antifungal activity against Saccharomyces cerevisiae W303-1A in glycerol agar media at 1 ug […] by disk diffusion method; assay type: functional; details: read-out: DIZ; in short: as §1
# PC-3 [4] = test: Inhibition of cell proliferation in human PC3 cells in after 48 hrs; assay type: functional; details: PC-3, 48 h
# A549 [5] = test: Inhibition of bc1 complex in human A549 cells assessed as reduction in ATP production; assay type: cell-based
# In short: (§2)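 A549 cells seeded at 2500 cells/well, left 4 h, then given graded compound with or without 10 mM 2-deoxyglucose for 30 min; duplicate wells; ATP by luciferase luminescence, converted to nmol/cell via ATP standard curve; expressed as % of vehicle; IC50 from ATP decrease.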
# [6] = biological target: T1, Succinate dehydrogenase [ubiquinone] cytochrome b small subunit, mitochondrial (Saccharomyces cerevisiae) (UniProt P37298); test: Effect on succinate:ubiquinone oxidoreductase activity of respiratory chain in Saccharomyces cerevisiae W303-1A mitochondria at […]
# T1 sequence (whole entry): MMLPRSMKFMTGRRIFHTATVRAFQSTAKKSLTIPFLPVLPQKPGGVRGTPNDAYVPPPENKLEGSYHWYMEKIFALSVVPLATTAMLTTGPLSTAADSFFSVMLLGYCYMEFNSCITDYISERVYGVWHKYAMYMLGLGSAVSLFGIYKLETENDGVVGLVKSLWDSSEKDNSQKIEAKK
# [7] = Inhibition of Saccharomyces cerevisiae Cytochrome b-c1 complex
# Saccharomyces cerevisiae [8] = test: Effect on NADH dehydrogenase in respiratory chain of Saccharomyces cerevisiae W303-1A mitochondria at […]
# A549 [9] = test: Inhibition of cell proliferation in human A549 cells in after 48 hrs; assay type: functional; details: A549, 48 h
# [10] = (§3) Inhibition of bc1 complex in human A549 cells assessed as reduction in ATP production in presence of 10 mM of 2-DG; assay type: cell-based; in short: as §2
# HCT-116 [11] = test: Inhibition of cell proliferation in human HCT116 cells in after 48 hrs; assay type: functional; details: HCT-116, 48 h
# [12] = Inhibition of bovine Cytochrome b-c1 complex; design: species or system Bos taurus
# In short: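 Bovine heart mitochondrial bc1 complex purified (DEAE wash 150 mM NaCl, 150–400 mM NaCl gradient), diluted to 0.686 mg/ml in 50 mM phosphate pH 7.5, 300 mM NaCl, 0.1 g/l dodecyl maltoside; activity assayed in 40 mM potassium phosphate pH 7.4, 0.5 mM EDTA by monitoring reduction of equine cytochrome c; dose-response.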
# HCT-116 [13] = test: Induction of cell cycle arrest in human HCT116 assessed as accumulation at G1-phase at 100 uM after 24 hrs by FACS analysis; assay type: functional
# Saccharomyces cerevisiae [14] = test: Inhibition of Saccharomyces cerevisiae NADH oxidase at 10 nM
# Saccharomyces cerevisiae [15] = test: Antifungal activity against Saccharomyces cerevisiae W303-1A in galactose agar media at 50 uM after 24 hrs by spectrophotometry; assay type: functional, organism-based
# HCT-116 [16] = test: Induction of cell cycle arrest in human HCT116 assessed as accumulation at S-phase at 100 uM after 24 hrs by FACS analysis; assay type: functional; details: HCT-116, 24 h
# 143B [17] = test: Inhibition of bc1 complex in human 143B cells assessed as reduction in oxygen uptake at 25 nM in presence of […] of CCCP; assay type: cell-based
# In short: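 143B cells (4 × 10^6 per aliquot) in serum-free medium in stirred respirometer chamber at 37°C; O2 consumption by oxygen electrode; compound added dose-wise, then CCCP uncoupler added to test whether respiration returns.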
# Saccharomyces cerevisiae [18] = test: Antifungal activity against Saccharomyces cerevisiae W303-1A harboring snf6 deficient mutant gene in galactose agar media at 50 uM after 24 hrs by spectrophotometry; assay type: functional, organism-based
# Saccharomyces cerevisiae [19] = test: Antifungal activity against Saccharomyces cerevisiae W303-1A harboring snf4 deficient mutant gene in galactose agar media at 50 uM after 24 hrs by spectrophotometry; assay type: functional, organism-based
# Saccharomyces cerevisiae [20] = test: Antifungal activity against Saccharomyces cerevisiae W303-1A harboring kcs1 deficient mutant gene in galactose agar media at 50 uM after 24 hrs by spectrophotometry; assay type: functional, organism-based
# HCT-116 [21] = test: Effect on cellular respiration in human HCT116 cells assessed as increase in NADH level at 2.5 uM by fluorescence assay; assay type: functional
# In short: (§4)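 HCT116 cells seeded at 200 000 per collagen-coated dish, grown 41 h at 37°C, fresh medium 30–60 min; NADH autofluorescence by spinning-disk confocal microscopy (ex 350 ± 25, em 457 ± 25 nm) every 30 s at 37°C, baseline then 4 min after compound; % change from average initial vs post-addition fluorescence.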
# 143B [22] = test: Inhibition of bc1 complex in human 143B cells assessed as reduction in ATP production in presence of […] of CCCP; assay type: cell-based
# HCT-116 [23] = test: Effect on cellular respiration in human HCT116 cells assessed as increase in NADH level at 0.5 uM by fluorescence assay; assay type: functional, cell-based; in short: as §4
# Saccharomyces cerevisiae [24] = test: Antifungal activity against Saccharomyces cerevisiae W303-1A harboring atg11 deficient mutant gene in galactose agar media at 50 uM after 24 hrs by spectrophotometry; assay type: functional, organism-based
# Saccharomyces cerevisiae [25] = test: Antifungal activity against Saccharomyces cerevisiae W303-1A harboring rvs161 deficient mutant gene supersensitive strain in galactose agar media at 50 uM after 24 hrs by spectrophotometry; assay type: functional, organism-based
# HCT-116 [26] = test: Induction of cell cycle arrest in human HCT116 assessed as accumulation at G2/M-phase at 100 uM after 24 hrs by FACS analysis; assay type: functional
# Saccharomyces cerevisiae [27] = test: Inhibition of cellular respiration in Saccharomyces cerevisiae W303-1A assessed as level of cytochrome b at 10 uM in presence of inhibitor; assay type: functional, organism-based
# Saccharomyces cerevisiae [28] = test: Antifungal activity against Saccharomyces cerevisiae petite strain in glucose agar media at 0.5 ug […] by disk diffusion method; assay type: functional; details: read-out: DIZ
# In short: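 Petite (ρ0) W303-1A made by ethidium bromide (25 μg/ml) treatment in minimal glucose medium, regrown drug-free, identified as white colonies failing to grow on YPGly. Saturated YPD culture diluted 10-fold, spread on glucose agar; compound in 20 μl water on paper discs; 2–3 days at 30°C; zone of inhibition read.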
# Saccharomyces cerevisiae [29] = test: Antifungal activity against Saccharomyces cerevisiae W303-1A in glucose agar media at 0.5 ug after 2 to 3 days by disk diffusion method; details: read-out: DIZ
# OVCAR-8 = test: Cytotoxicity against human OVCAR8 cells; assay type: functional
# HCT-116 [30] = test: Induction of cell cycle arrest in human HCT116 assessed as accumulation at S-phase at 10 uM after 24 hrs by FACS analysis; assay type: functional
# A549 [31] = test: Cytotoxicity against human A549 cells; assay type: functional
# MCF7 = test: Cytotoxicity against human MCF7 cells; assay type: functional
# HCT-116 [32] = test: Cytotoxicity against human HCT116 cells; assay type: functional
# M14 = test: Cytotoxicity against human M14 cells; assay type: functional
# SK-OV-3 = test: Cytotoxicity against human SKOV3 cells; assay type: functional
# Malme-3M = test: Cytotoxicity against human MALME-3M cells; assay type: functional
# SF-268 = test: Cytotoxicity against human SF268 cells; assay type: functional
# SK-MEL-5 = test: Cytotoxicity against human SK-MEL-5 […]; assay type: functional
# NCI/ADR-RES = test: Cytotoxicity against human NCI/ADR-RES cells; assay type: functional
# HCT-116 [33] = test: Induction of cell cycle arrest in human HCT116 assessed as accumulation at G2/M-phase at 10 uM after 24 hrs by FACS analysis; assay type: functional
# K562 = test: Cytotoxicity against human K562 cells; assay type: functional
# CAKI-1 = test: Cytotoxicity against human Caki1 cells; assay type: functional
# DU-145 = test: Cytotoxicity against human DU145 cells; assay type: functional
# 786-0 = test: Cytotoxicity against human 786-0 cells; assay type: functional
# NCI-H226 = test: Cytotoxicity against human NCI-H226 cells; assay type: functional
# HCT-116 [34] = test: Induction of cell cycle arrest in human HCT116 assessed as accumulation at G1-phase at 10 uM after 24 hrs by FACS analysis; assay type: functional
# PC-3 [35] = test: Cytotoxicity against human PC3 cells; assay type: functional
# A549 [36] = test: as §3; assay type: cell-based; in short: as §2
smiles,measurement,setting,value
CCC[C@@H]1C[C@H](OC)C[C@H](C)C[C@@H]2C[C@@H](OC(=O)/C=C\CCc3coc(/C=C\CNC(=O)OC)n3)C[C@H](CC(=O)O1)O2 [NEOPELTOLIDE],zone of inhibition at 1 µg/disc,Saccharomyces cerevisiae [1],33 mm
same,Activity,Saccharomyces cerevisiae [2],inactive
same,zone of inhibition at 1 µg/disc,Saccharomyces cerevisiae [3],46 mm
same,GI50,PC-3 [4],0.0003 µM
same,inhibition,A549 [5],inactive
same,Activity,[6],inactive
same,pIC50,[7],9.22
same,Activity,Saccharomyces cerevisiae [8],inactive
same,GI50,A549 [9],0.0005 µM
same,pIC50,[10],8.89
same,GI50,HCT-116 [11],0.0005 µM
same,pIC50,[12],8.70
CCCCC[C@H]1C[C@@H]2CCC[C@@H](C[C@@H](OC)C[C@@H]3C[C@@H](OC(=O)/C=C\CCc4coc(/C=C\CNC(=O)OC)n4)C[C@H](CC(=O)O1)O3)O2,zone of inhibition at 1 µg/disc,Saccharomyces cerevisiae [1],25 mm
same,Activity,HCT-116 [13],61%
same,Activity,Saccharomyces cerevisiae [2],inactive
same,zone of inhibition at 1 µg/disc,Saccharomyces cerevisiae [3],36 mm
same,GI50,PC-3 [4],0.0008 µM
same,inhibition,A549 [5],inactive
same,inhibition,Saccharomyces cerevisiae [14],Active
same,Activity,Saccharomyces cerevisiae [15],Active
same,Activity,[6],inactive
same,pIC50,[7],8.74
same,Activity,Saccharomyces cerevisiae [8],inactive
same,inhibition at 100 µM,HCT-116 [16],27%
same,inhibition,143B [17],Active
same,Activity,Saccharomyces cerevisiae [18],Active
same,Activity,Saccharomyces cerevisiae [19],Active
same,Activity,Saccharomyces cerevisiae [20],Active
same,GI50,A549 [9],0.0008 µM
same,Activity,HCT-116 [21],40%
same,inhibition,143B [22],Dose-dependent effect
same,Activity,HCT-116 [23],Active
same,pIC50,[10],8.59
same,Activity,Saccharomyces cerevisiae [24],Active
same,Activity,Saccharomyces cerevisiae [25],Active
same,Activity,HCT-116 [26],6%
same,GI50,HCT-116 [11],0.0003 µM
same,inhibition,Saccharomyces cerevisiae [27],Active
same,pIC50,[12],8.22
same,zone of inhibition at 0.5 µg/disc,Saccharomyces cerevisiae [28],21 mm
C[C@@H]1C[C@@H]([C@H](O)CC2CC(=O)NC(=O)C2)C(=O)[C@@H](C)C1 [CYCLOHEXIMIDE],zone of inhibition at 0.5 µg/disc,Saccharomyces cerevisiae [29],30 mm
COC(=O)NC/C=C\c1nc(CC/C=C\C(=O)O[C@@H]2C[C@H]3C[C@H](OC)C[C@H]4O[C@@H](CC[C@@H]4C)C[C@H](/C=C/CC(C)C)OC(=O)C[C@@H](C2)O3)co1,GI50,OVCAR-8,0.28 µM
same,Activity,HCT-116 [30],17%
same,GI50,A549 [31],0.67 µM
same,GI50,MCF7,0.28 µM
same,GI50,HCT-116 [32],0.67 µM
same,GI50,M14,0.28 µM
same,GI50,SK-OV-3,0.67 µM
same,GI50,Malme-3M,0.67 µM
same,GI50,SF-268,0.28 µM
same,GI50,SK-MEL-5,0.67 µM
same,GI50,NCI/ADR-RES,0.67 µM
same,Activity,HCT-116 [33],8%
same,GI50,K562,0.28 µM
same,GI50,CAKI-1,0.67 µM
same,GI50,DU-145,0.67 µM
same,GI50,786-0,0.28 µM
same,GI50,NCI-H226,0.28 µM
same,Activity,HCT-116 [34],71%
same,GI50,PC-3 [35],0.28 µM
CC(=O)O[C@H]1C(=O)[C@@]2(C)[C@H]([C@H](OC(=O)c3ccccc3)[C@]3(O)C[C@H](OC(=O)[C@H](O)[C@@H](NC(=O)c4ccccc4)c4ccccc4)C(C)=C1C3(C)C)[C@]1(OC(C)=O)CO[C@@H]1C[C@@H]2O,inhibition,A549 [36],inactive
